In ChEMBL document CHEMBL4425157, “New antibacterial agents: Hybrid bioisoster derivatives as potential E. coli FabH inhibitors” (Bioorg Med Chem Lett, 2016):
≈ marks a conversion by molar mass, not a printed value. Calls of active or inactive are those of the source. The calls are words filed in the database; no cut-off is given here.

Legend:
Staphylococcus aureus = experiment: Antibacterial activity against Staphylococcus aureus ATCC 29213 by broth microdilution method; format: functional
Escherichia coli = experiment: Antibacterial activity against Escherichia coli ATCC 25922 by broth microdilution method; format: functional
Procedure, shortened: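 MIC read by broth microdilution, run in duplicate.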

Candida albicans = experiment: Antifungal activity against Candida albicans ATCC 10231 by broth dilution method; format: functional
[1] = Growth inhibition of african green monkey Vero cells at highest concentration measured after 72 hrs by MTS assay relative to control; format: cell-based; settings: chlorocebus sabaeus, read-out: GI
Procedure, shortened: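 Vero cells in MTS viability assay; the value is the percentage growth inhibition at the highest compound concentration tested.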

Vero = experiment: Cytotoxicity against african green monkey Vero cells assessed as reduction in cell viability measured after 72 hrs by MTS assay; format: cell-based; settings: Chlorocebus sabaeus
Procedure, shortened: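 Vero cells exposed to compounds, with viability read by MTS assay; IC50 derived from the viability data.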

[2] = Induction of nitrite formation at 100 uM measured after 1 hr in presence of L-cysteine by Griess assay; format: functional
Procedure, shortened: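 Compound at 100 µM incubated with 5 mM L-cysteine in 50 mM phosphate buffer pH 7.4/methanol (1:1), 1 h at 37 °C; aliquots taken and nitrite quantified by Griess reaction.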

Compound | MIC (Staphylococcus aureus) [µM] | MIC (Escherichia coli) [µM] | MIC (Candida albicans) [µM] | inhibition at 72 h [1] [%] | IC50 (Vero) [µM] | Activity [2]
Cc1c(/C=N/NS(=O)(=O)c2ccc(C(C)(C)C)cc2)no[n+]1[O-] | > 100 | 287 (≈ 97.1 µg/mL) | > 100 | 74.8 | > 100 | inactive
CO[C@H]1/C=C/O[C@@]2(C)Oc3c(C)c(O)c4c(O)c(c(/C=N/N5CCN(C)CC5)c(O)c4c3C2=O)NC(=O)/C(C)=C\C=C\[C@H](C)[C@H](O)[C@@H](C)[C@@H](O)[C@@H](C)[C@H](OC(C)=O)[C@@H]1C [RIFAMPIN] |  |  |  | 44.8 | > 100 | 
Cc1c(/C=N/NS(=O)(=O)c2ccccc2)no[n+]1[O-] | > 100 | 10.7 (≈ 3.03 µg/mL) | > 100 | 63.4 | > 100 | inactive
COc1ccc(S(=O)(=O)N/N=C/c2no[n+]([O-])c2C)cc1 | > 100 | 77.8 (≈ 24.3 µg/mL) | > 100 | 0 | > 100 | inactive
Cc1c(/C=N/NS(=O)(=O)c2ccc([N+](=O)[O-])cc2)no[n+]1[O-] | > 100 | > 300 | > 100 | 0 | > 100 | inactive
GENTAMICIN | 0.076 | < 0.02 |  |  |  | 
Cc1ccc(S(=O)(=O)N/N=C/c2no[n+]([O-])c2C)cc1 | > 100 | 0.36 (≈ 0.107 µg/mL) | > 100 | 8.38 | > 100 | inactive
CC1(C)S[C@@H]2[C@H](NC(=O)[C@H](N)c3ccccc3)C(=O)N2[C@H]1C(=O)O [AMPICILLIN] | 1.1 (≈ 0.384 µg/mL) | 9.59 (≈ 3.35 µg/mL) |  |  |  | 
C[C@@H]1[C@H](O)[C@@H](C)/C=C/C=C/C=C/C=C/C=C/C=C/C=C/[C@H](O[C@@H]2O[C@H](C)[C@@H](O)[C@H](N)[C@@H]2O)C[C@@H]2O[C@](O)(C[C@@H](O)C[C@@H](O)[C@H](O)CC[C@@H](O)C[C@@H](O)CC(=O)O[C@H]1C)C[C@H](O)[C@H]2C(=O)O [AMPHOTERICIN B] |  |  | 0.027 (≈ 0.025 µg/mL) |  |  | 
